Source: ChEMBL document CHEMBL1800056, “Discovery of 2-(6-{[(6-fluoroquinolin-2-yl)methyl]amino}bicyclo[3.1.0]hex-3-yl)-N-hydroxypyrimidine-5-carboxamide (CHR-3996), a class I selective orally active histone deacetylase inhibitor” (J Med Chem, 2010)
In brackets after ≈: the same amount, converted by molar mass. One block for each compound: values may come before it. Activity calls are given as the source filed them. No cut-off for these calls is given here.

What was measured:
[1] = AUC (0 to t) in plasma of CD1 mouse at 3 mg/kg, po; type: ADME, organism-based; parameters: dose 3 mg/kg, route oral
How it was run: (§1)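 Oral cassette PK in CD1 mice: four compounds per cassette, each at 3 mg/kg po. AUC0-t (ng h/mL) measured in plasma and spleen; spleen/plasma AUC ratio reported.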

[2] = AUC (0 to t) in spleen of CD1 mouse at 3 mg/kg, po; type: ADME, organism-based; parameters: dose 3 mg/kg, route oral; how it was run: as §1
[3] = Aqueous solubility of the compound in PBS at pH 5.5; type: physicochemical
[4] = Aqueous solubility of the compound in PBS at pH 7.4; type: physicochemical
Rattus norvegicus [5] = test: AUC (0 to t) in rat at 1 mg/kg, iv; type: ADME, organism-based, Plasma; parameters: dose 1 mg/kg, route intravenous; conditions: in vivo
How it was run: (§2)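 Rat single dose, iv 1 mg/kg or po 10 mg/kg, both in 1% DMSO-HPβC (11.25% w/v). AUC0-t in ng h/mL, clearance in (mL/min)/kg, t1/2 in h, F in %.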

Rattus norvegicus [6] = test: AUC (0 to t) in rat at 10 mg/kg, po; type: ADME, organism-based, Plasma; parameters: dose 10 mg/kg, route oral; conditions: in vivo; how it was run: as §2
[7] = Oral bioavailability in dog at 10 mg/kg; type: ADME, organism-based, Canis lupus familiaris; conditions: in vivo
How it was run: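 Dog single dose: iv 1 mg/kg in 5% DMSO-HPβC (11.25% w/v); po 10 mg/kg in 5% DMSO-saline. AUC0-t in ng h/mL, clearance in (mL/min)/kg, t1/2 in h, F in %.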

HepG2 = test: Antiproliferative activity against human HepG2 cells after 72 hrs by WST-1 assay; type: functional; conditions: Homo sapiens, HepG2, 72 h
How it was run: (§3)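 Cells seeded at (1-5) × 10³/well in serum-containing medium for 24 h at 37 °C, 5% CO₂. Inhibitor added at 0.6-10000 nM for 72 h, with WST-1 pulse over the final 4 h. Formazan read at 450 nm (reference 650 nm). Expressed as % inhibition of vehicle response; GI50 is the concentration inhibiting 50% of vehicle response; n = 6 replicates.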

[8] = Antiproliferative activity against human […] cells after 72 hrs by WST-1 assay; type: functional; conditions: Homo sapiens, MCR5-SV2, 72 h; how it was run: as §3
LoVo [9] = test: Ratio of GI50 for SAHA to compound for human LoVo cells after 72 hrs by WST-1 assay; type: functional
How it was run: (§4)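 Cells seeded at (1-5) × 10³/well in serum-containing medium and grown 24 h at 37 °C, 5% CO₂. They were then exposed for 72 h to HDAC inhibitor (0.6-10000 nM), with SAHA run alongside in the same panel. WST-1 was added for the final 4 h and read at 450 nm (650 nm reference). GI50 taken as 50% inhibition of the vehicle response, n = 6.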

A2780 = test: Ratio of GI50 for SAHA to compound for human A2780 cells after 72 hrs by WST-1 assay; type: functional; how it was run: as §4
DU-145 = test: Ratio of GI50 for SAHA to compound for human DU145 cells after 72 hrs by WST-1 assay; type: functional; how it was run: as §4
MIA PaCa-2 = test: Ratio of GI50 for SAHA to compound for human MIAPaCa2 cells after 72 hrs by WST-1 assay; type: functional; how it was run: as §4
COR-L23 [10] = test: Ratio of GI50 for SAHA to compound for human COR-L23 cells after 72 hrs by WST-1 assay; type: functional; how it was run: as §4
COR-L23 [11] = test: Ratio of GI50 for SAHA to compound for doxorubicin-resistant human COR-L23 cells after 72 hrs by WST-1 assay; type: functional; how it was run: as §4
MOLT-4 = test: Ratio of GI50 for SAHA to compound for human MOLT4 cells after 72 hrs by WST-1 assay; type: functional; how it was run: as §4
HuT78 = test: Ratio of GI50 for SAHA to compound for human HUT78 cells after 72 hrs by WST-1 assay; type: functional; how it was run: as §4
U-937 = test: Ratio of GI50 for SAHA to compound for human U937 cells after 72 hrs by WST-1 assay; type: functional; how it was run: as §4
[12] = Ratio of GI50 for SAHA to compound for human […] cells after 72 hrs by WST-1 assay; type: functional; how it was run: as §4
HCT-116 = test: Antitumor activity against human HCT116 cells xenografted in BALB/c mouse assessed as suppression of tumor growth at 50 mg/kg, po administered QD for 14 days; type: functional, organism-based; parameters: dose 50 mg/kg
How it was run: (§5)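 HCT116 xenografts in female nude BALB/c mice, run at EpiStem. Oral daily dosing for 14 days in 5% DMSO-saline at 50 or 75 mg/kg. Tumor volume measured relative to start; drug concentrations in tumor and plasma measured.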

[13] = Drug level in tumor of BALB/c mouse at 50 mg/kg, po administered daily for 14 days; type: ADME, organism-based, Neoplasm; parameters: dose 50 mg/kg, route oral; conditions: read-out: Drug uptake; how it was run: as §5
LoVo [14] = test: Antitumor activity against human LoVo cells xenografted in nude BALB/c mouse assessed as reduction in tumor volume at 25 mg/kg, po administered QD for 19 days; type: functional, organism-based; parameters: dose 25 mg/kg
How it was run: (§6)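 LoVo colorectal xenograft grown subcutaneously in female BALB/c nude mice, run at EpiStem. Compound given orally daily at 25 or 50 mg/kg; tumor volume followed.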

LoVo [15] = test: Antitumor activity against human LoVo cells xenografted in nude BALB/c mouse assessed as reduction in tumor volume at 50 mg/kg, po administered QD for 19 days; type: functional, organism-based; parameters: dose 50 mg/kg; how it was run: as §6
Mus musculus [16] = test: Toxicity in human HCT116 cells xenografted CrTac:NCr-Fox1 nude mouse at 50 mg/kg, po administered daily for 16 days; type: organism-based, HCT-116; parameters: dose 50 mg/kg, route oral; conditions: in vivo, 384 h
How it was run: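 Female CrTac:NCr-Fox1(nu) athymic mice, 6-8 weeks old, given bilateral sc HCT116 implants (2 million cells). Oral dosing at 50 mg/kg in 10% DMSO-saline, once daily from day 6 (tumors ~5 mm mean diameter) until day 16. Controls received vehicle. Tumor size and body weight recorded three times weekly.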

Mus musculus [17] = test: In-vivo inhibition of HDAC1 in human HCT116 cells xenografted CrTac:NCr-Fox1 nude mouse assessed as histone acetylation at 50 mg/kg, po administered daily for 16 days measured after hrs by Western blot analysis relative to control; type: functional, organism-based; parameters: dose 50 mg/kg; conditions: HCT-116
How it was run: (§7)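 Female CrTac:NCr-Fox1(nu) mice, 6-8 weeks old, bearing bilateral sc HCT116 tumors (2 million cells). Daily oral 50 mg/kg in 10% DMSO-saline from day 6 (tumors ~5 mm) to day 16; vehicle controls. Tumor lysates taken 0.5, 1.0 and 4 h after the last dose. Western blot for acetylated histone H3 or α-tubulin, normalized to GAPDH.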

Mus musculus [18] = test: In-vivo inhibition of HDAC6 in human HCT116 cells xenografted CrTac:NCr-Fox1 nude mouse assessed as alpha-tubulin acetylation at 50 mg/kg, po administered daily for 16 days by Western blot analysis relative to control; type: functional, organism-based; parameters: dose 50 mg/kg; conditions: HCT-116; how it was run: as §7
[19] = Ratio of drug level in spleen to plasma of CrTac:NCr-Fox1(nu) athymic mouse at 50 mg/kg, po administered daily for 16 days; type: ADME, organism-based; parameters: dose 50 mg/kg, route oral
How it was run: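 Female CrTac:NCr-Fox1(nu) athymic mice, 6-8 weeks old, inoculated bilaterally sc with 2 million HCT116 colon carcinoma cells. Dosing at 50 mg/kg po daily in 10% DMSO-saline started on day 6 (tumors approx. 5 mm diameter). Controls received vehicle alone. On day 16, plasma, spleen and tumor were collected and frozen for PK assays of drug levels.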

- AUC(0-t) [1]: 93 ng·h/mL
- AUC(0-t) [2]: 775 ng·h/mL
- solubility [3]: 3 µg/mL (≈ 7.61 µM)
- solubility [4]: 1 µg/mL (≈ 2.54 µM)
- AUCt (Rattus norvegicus [5]): 124 ng·h/mL
- AUCt (Rattus norvegicus [6]): 102 ng·h/mL
- bioavailability [7]: 40%
- GI50 (HepG2): 230 nM
- concentration at 336 h [13]: 133 ng/mL
SMILES: O=C(NO)c1cnc(N2C[C@@H]3[C@H](C2)[C@H]3NCc2ccc3cc(F)ccc3n2)nc1 [NANATINOSTAT]
- GI50 [8]: 110 nM
- RatioGI50 (LoVo [9]): 12.1
- RatioGI50 (A2780): 15
- RatioGI50 (DU-145): 21.9
- RatioGI50 (MIA PaCa-2): 12.5
- RatioGI50 (COR-L23 [10]): 10.5
- RatioGI50 (COR-L23 [11]): 5
- RatioGI50 (MOLT-4): 21.6
- RatioGI50 (HuT78): 9.5
- RatioGI50 (U-937): 8.7
- RatioGI50 [12]: 19
- Activity (HCT-116): Active
- Activity (LoVo [14]): Active
- Activity (LoVo [15]): Active

- AUC(0-t) [1]: 58 ng·h/mL
- AUC(0-t) [2]: 436 ng·h/mL
- bioavailability [7]: 56%
- GI50 (HepG2): 470 nM
- Kp at 384 h [19]: 4
SMILES: O=C(NO)c1cnc(N2C[C@@H]3[C@H](C2)[C@H]3NCc2ccc(Cl)cc2)nc1
- Activity (Mus musculus [16]): Non-toxic
- inhibition (Mus musculus [17]): Active
- inhibition (Mus musculus [18]): inactive
